Screening results from PubChem.
OX1R antag-1 = antagonists of human orexin 1 receptor (OX1R). Orexin/Hypocretin receptor type 1 (Homo sapiens), O43613. OX1R-expressing cells, FRET antagonist read-out. inhibition, % at 6.6 µM. 1.8% of 330,000 active; in the data active means inhibition mostly above about 38%, no sharp cut-off; inactive means mostly below about 40%;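 further: 0% = agonist challenge alone and 100% = reference antagonist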
Target sequence (O43613 whole entry, looked up): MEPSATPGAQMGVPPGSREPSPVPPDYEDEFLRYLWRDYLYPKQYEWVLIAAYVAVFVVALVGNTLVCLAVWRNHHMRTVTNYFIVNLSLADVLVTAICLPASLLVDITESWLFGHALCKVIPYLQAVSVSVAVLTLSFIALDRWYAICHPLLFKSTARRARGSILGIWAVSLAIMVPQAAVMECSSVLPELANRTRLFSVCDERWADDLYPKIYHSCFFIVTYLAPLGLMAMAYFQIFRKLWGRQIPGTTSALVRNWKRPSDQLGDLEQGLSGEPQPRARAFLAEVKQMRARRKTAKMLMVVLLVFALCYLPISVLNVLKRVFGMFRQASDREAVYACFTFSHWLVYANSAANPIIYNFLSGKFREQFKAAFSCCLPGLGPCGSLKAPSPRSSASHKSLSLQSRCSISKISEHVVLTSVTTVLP
OX1R antag-2 = OX1R (HCRTR1) antagonists, primary screen, fluorescence, CHO/OX1R cells, Fluo-8 calcium, orexin A; 0.43% of 330,000 active; Fluo-8 calcium fluorescence; AID 434989, 2010; Orexin/Hypocretin receptor type 1 (Homo sapiens), O43613; inhibition, % at 5 µM;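 active means inhibition above its plate's threshold, mean inhibition of all tested compounds on the plate plus 3 SD, cut at about 37% in these data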;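 further: 0% = orexin A challenge wells and 100% = SB-334867-A antagonist wells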
GalR3 antag = GalR3 antagonists in HEK293 cells, primary screen, cell-based, fluorescence readout. HEK293 GalR3-CNG cAMP membrane potential fluorescence; galR3 body fused to GalR1 C-terminus. inhibition, % at 3 µM. Galanin receptor type 3 (Homo sapiens), O60755. 0.44% of 360,000 active. AID 651719, 2012;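 active means inhibition above the screen-wide average plus 3 SD, cut at about 13% in these data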;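 further: forskolin and galanin both at EC90 stimulate the cells; cAMP rise reported by CNG channel membrane potential dye signal; 0% = forskolin plus galanin with DMSO and 100% = forskolin alone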
CHO parental Ca = ATP-evoked calcium signal inhibitors, parental CHO, primary screen, counter-screen for OX1R antagonist project, cell-based, fluorescence, Fluo-8 calcium dye | parental CHO-K1, ATP-induced calcium, Fluo-8 fluorescence | inhibition, % at 5.6 µM | 0.63% of 330,000 active | AID 463079, 2010;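 active means inhibition above that plate's mean sample inhibition plus 3 SD, cut at about 26% in these data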;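 further: 0% = ATP-challenged DMSO wells and 100% = DMSO wells without ATP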
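material = parental CHO cells | also added = ATP as calcium-mobilizing challenge | dosing = single point at 5.6 µM | detection = intracellular calcium via Fluo-8 no-wash fluorescent dye | read-out = % inhibition | benchmarks = low control ATP plus DMSO, high control DMSO only | repeats = one well per compound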
TAAR1 agonist = human TAAR1 agonists, primary screen, Fluo-8 calcium fluorescence, CHO RD-HGA16 cells; Trace amine-associated receptor 1 (Homo sapiens), Q96RJ0; vehicle wells 0%, saturating PEA agonist 100%; activation, % at 3 µM; 0.99% of 360,000 active;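 active means activation above the mean activation of all test compounds in the run plus 3 SD, cut at about 38% in these data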
Target sequence (Q96RJ0 whole entry, looked up): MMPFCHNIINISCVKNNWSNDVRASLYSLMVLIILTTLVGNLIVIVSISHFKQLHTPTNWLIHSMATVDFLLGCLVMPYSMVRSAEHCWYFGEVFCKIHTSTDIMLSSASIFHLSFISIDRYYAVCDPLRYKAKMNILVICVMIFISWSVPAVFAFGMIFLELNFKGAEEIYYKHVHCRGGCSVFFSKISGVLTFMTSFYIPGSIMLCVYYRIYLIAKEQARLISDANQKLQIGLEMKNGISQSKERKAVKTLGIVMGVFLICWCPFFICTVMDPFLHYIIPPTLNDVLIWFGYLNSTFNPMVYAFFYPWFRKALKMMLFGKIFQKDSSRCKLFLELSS
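test system = CHO RD-HGA16 cells carrying human TAAR1 plus Gα16 | schedule = 17-24 h seeding, 75 min 37 °C dye, 30 min RT | compound dosing = 3 µM single concentration | control set = DMSO and PEA EC100 | replicates = n 1 | signal = Fluo-8 fluorescence, 5 s baseline then 140 s kinetic read | measure = percent activation vs PEA EC100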
TAAR1 antagonist = human TAAR1 antagonists, primary screen, Fluo-8 calcium fluorescence, CHO RD-HGA16 cells; Trace amine-associated receptor 1 (Homo sapiens), Q96RJ0; antagonist; inhibition, % at 3 µM; 1.5% of 360,000 active; AID 624466, 2012;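 active means inhibition above a per-plate cutoff, the mean inhibition of test compounds on that plate plus 3 SD, cut at about 49% in these data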;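 further: 0% = DMSO plus EC80 beta-PEA response and 100% = DMSO alone without agonist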
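Test system – hTAAR1-expressing CHO RD-HGA16 cells, Gα16-coupled · Reagent – β-PEA at EC80 concentration, post-compound challenge · Compound dosing – 3 µM, single point · Timing – 140 s kinetic read after compound, 140 s after agonist · Detection – Fluo-8 intracellular calcium dye fluorescence, real-time kinetic reads · Control set – DMSO and EC80 PEA controls · Repeats – n of 1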
Starred values were filed as active, the others as inactive; nt = not tested or not shown. Most compounds without a hit are left out; they make up all but 4.3% or so of the library.

SMILES | OX1R antag-1 | OX1R antag-2 | GalR3 antag | CHO parental Ca | TAAR1 agonist | TAAR1 antagonist
Cn1cccc1/C=C1\SC(=Nc2cccc(O)c2)NC1=O | 41.8* | -15.4 | -4.8 | -7.3 | 5.5 | 12.3
CSc1ccccc1NC(=O)CN(C)C(=O)COc1cccc2cccnc12 | 32.1* | -4.2 | -6.7 | -9.8 | 1.0 | -12.2
O=c1cc(-c2c(F)c(F)c(F)c(F)c2F)oc2c(F)c(F)c(F)c(F)c12 | 44.7* | 42.5* | nt | 68.0* | nt | nt
C=C(C)c1sc(-c2ccc(Cl)cc2)nc1C | 12.8 | -18.2 | -1.0 | -1.1 | 10.4 | -9.8
Cc1ccccc1C(=O)c1cccn1CC(=O)NCCCc1ccccc1 | 20.2 | -6.0 | -0.7 | -7.3 | -2.6 | -37.6
COCOc1ccc(-c2oc3c(C/C=C(\C)CCC=C(C)C)ccc(O)c3c(=O)c2OCOC)c(OCOC)c1 | 1.9 | -2.9 | nt | -6.2 | nt | nt
CC(C)(C)OC(=O)NCCCCCNC(=O)c1[nH]cnc1C(=O)N[C@@H](Cc1ccccc1)C(=O)OCc1ccccc1 | 8.0 | 73.3* | -5.5 | 47.3* | 12.6 | 54.3*
COc1ccc(OC)c(CC(NC(C)=O)C(=O)NC2CCN(c3cc(C)nc4ncnn34)CC2)c1 (stereo not drawn) | -0.5 | -3.4 | -1.2 | 31.5* | 3.8 | 7.0
O=c1oc2ccccc2n1CCn1c2ccccc2c2nc3ccccc3nc21 | 50.3 | -13.2 | -1.0 | -18.4 | 10.2 | 13.6
O=C(OCC#CCSc1nnc(-c2cccc3ccccc23)o1)c1cccs1 | 56.4* | 3.5 | -0.8 | -11.5 | 10.2 | 29.6
CCN(CC)c1ccc(-c2c(C#N)c(N)nc(OC)c2C#N)cc1 | 17.4 | 5.0 | 3.2 | 36.0* | 32.6 | 56.5*
Cc1cc(C)c(O)c(-c2cc(C(=O)Nc3cccnc3)[nH]n2)c1 | 43.6* | 26.1 | -5.9 | 3.4 | 3.8 | 35.7
O=c1oc2ccc(C#CC3(O)CCCCC3)cc2cc1-n1cc(-c2ccccn2)nn1 | -4.3 | 5.2 | -6.2 | -6.5 | 18.5 | 51.9*
CC1CN(C(=O)COC(=O)CSc2ccc(C(N)=O)cc2[N+](=O)[O-])CC(C)O1 (stereo not drawn) | 72.7* | -2.6 | 2.6 | -17.4 | 2.2 | -7.6
Cc1ccc(S(=O)(=O)n2nc(C)c(Br)c2C)c(C)c1C | 47.4 | 51.6* | -0.8 | 38.1 | 1.0 | 4.3
COc1ccc(CN2CCNC(=O)C2CC(=O)NC2CCC2)c(OC)c1 (stereo not drawn) | nt | nt | -2.5 | nt | 0.3 | -7.2
c1csc(CNCc2ccncc2)c1 | 20.4 | 0.5 | 0.8 | -1.9 | 0.1 | -9.9
Cc1cc(C)c2c(N)c(C(=O)N/N=C/c3ccccc3)sc2n1 | 42.9* | -23.9 | -2.1 | -18.3 | 1.7 | -9.7
CCOc1ccccc1C(=O)Nc1cc(C(=O)NCC(C)C)ccc1Cl | 48.1* | -15.9 | nt | -1.8 | nt | nt
COC(=O)C1=C(COc2ccccc2)NC(=O)NC1c1ccc2ccccc2c1 (stereo not drawn) | 36.9 | -16.4 | -5.4 | -23.9 | 10.6 | 9.9
Cc1cnc2cc(Cl)c(Cl)cc2n1 | 10.1 | -8.9 | -4.6 | 0.7 | 10.7 | -11.9
C=CC[C@@H](CC(=O)N(CCO)Cc1ccccc1)C(=O)N[C@H](COC(=O)[C@@H](CC=C)CC(=O)OC(C)(C)C)Cc1c[nH]c2ccccc12 | 2.6 | 23.6 | -3.9 | -13.4 | 12.3 | 60.4*
COCCOC(=O)c1[nH]c2c(c1C)C(=O)CC(c1ccccc1)C2 (stereo not drawn) | 26.9 | -5.8 | nt | 42.0* | nt | nt
C/C(=N/NS(=O)(=O)c1ccc(Br)cc1)c1ccc(NC(=O)c2ccc(C)o2)cc1 | 15.8 | -30.0 | -4.7 | -16.1 | 38.5* | 11.1
Cc1ccccc1CSc1nnc(-c2cccs2)n1Cc1ccco1 | 69.3* | 7.5 | -7.4 | -37.0 | 11.8 | 19.7
SMILES | OX1R antag-1 | OX1R antag-2 | GalR3 antag | CHO parental Ca | TAAR1 agonist | TAAR1 antagonist
COc1ccc(OC)c(NC(=O)c2cc(-c3cc(C)cc(C)c3O)n[nH]2)c1 | 62.2* | 26.8 | -3.3 | -17.3 | 0.1 | -8.3
c1ccc(Nc2nc(N3CCCC3)nc(N3CCOCC3)n2)cc1 | 38.5 | -24.9 | -1.4 | -21.6 | 22.4 | -5.7
COc1ccc(CN(C)C(=O)C(CCSC)NS(=O)(=O)c2ccc3c(c2)OCCO3)c(OC)c1OC (stereo not drawn) | nt | nt | -3.5 | nt | 11.7 | 55.9*
COc1ccc(-c2cc(C(=O)OC(C)C(=O)Nc3c(C)n(C)n(-c4ccccc4)c3=O)c3ccccc3n2)cc1 (stereo not drawn) | 61.9* | -1.1 | -5.5 | -21.3 | 6.5 | 2.7
CC(=O)Oc1ccc2c(c1)O/C(=C\c1ccncc1)C2=O | 33.5 | -10.4 | nt | -0.6 | nt | nt
CCOc1ccc(NC(=O)CN(C)C(=O)CCN2C(=O)C3CC=CCC3C2=O)cc1OCC (stereo not drawn) | 1.2 | -12.6 | 2.9 | -6.9 | -0.6 | -21.6
Cc1cn([C@H]2C[C@H](O)[C@@H](CNCc3cccn3-c3nccs3)O2)c(=O)[nH]c1=O | nt | nt | -4.5 | nt | 8.0 | 2.7
CCCCN(c1nc2ccccc2nc1Cl)S(=O)(=O)c1ccc(C)cc1 | 14.7 | 1.5 | -16.2 | 53.9* | 0.2 | 14.3
C=CCc1ccc(O)c(-c2cc(CC=C)ccc2O)c1 | 3.1 | 46.9* | -7.7 | 40.2* | -1.5 | 28.3
CC1=NN(c2ccccc2)C(=O)/C1=C/c1c(O)n(-c2ccc(F)c(Cl)c2)[nH]c1=O | 74.2* | 5.0 | nt | -4.0 | nt | nt
O=C(c1ccc(F)cc1F)N1CCN(c2ncccn2)CC1 | 5.8 | -18.2 | -2.9 | -12.3 | 6.0 | -1.2
O=C(O)c1cccc(NC(=O)c2ccc3c(c2)C(=O)N(CC2CCCO2)C3=O)c1 (stereo not drawn) | 55.8* | -1.8 | -3.1 | 3.9 | 2.8 | 17.8
CCOc1ccc(-c2nc(CSCC(=O)N3CCN(c4cccc(OC)c4)CC3)c(C)o2)cc1 | 53.6* | 44.4* | nt | 75.4* | 4.8 | 50.5*
CCCCNC(=O)C(=O)Nc1ccc2c(c1)N(S(=O)(=O)c1cccs1)CCC2 | nt | nt | 0.5 | nt | 0.6 | -5.0
O=C(CNC(=O)C1CCCCC1)OC(C(=O)c1ccccc1)c1ccccc1 (stereo not drawn) | 8.2 | 13.5 | -7.3 | 0.0 | 1.7 | 2.3
COc1ccc(CCN(C)C(=O)c2cc(-c3ccccc3)nc3ccc(C)cc23)cc1OC | 70.3* | -10.6 | 1.1 | -22.4 | 0.2 | 1.6
CC(=O)N1CCc2cc(N=NC3=C(O)CC(C)(C)CC3=O)ccc21 | 56.1* | -5.0 | -0.9 | 2.7 | 1.8 | 5.8
CCc1nc2n(n1)C(O)c1cc([N+](=O)[O-])ccc1S2 (stereo not drawn) | 46.1* | -10.4 | -1.1 | -8.1 | 1.1 | -6.6
C/C(=N/Nc1nc(C)c(C)s1)c1cccc([N+](=O)[O-])c1 | 14.7 | -11.7 | -6.6 | -19.3 | 2.2 | 3.2
